HCT116 bCat-KO = primary screen for growth suppressors in beta-catenin knockout HCT116 cells (colon tumor, human); HCT116 beta-catenin knockout viability, CellTiter-Glo, 60 h; hits give low values; viability, % at 10 µM; actives 1.5% (n = 140,000); AID 818, 2007;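 active = viability at or under a set limit, the compound median less 4 SD, cut at about 6% in these data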;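 also: 0% = Hyamine 1622 control at 20 µM and 100% = untreated cell control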
H69AR inhibit = proliferation blockers of H69AR lung cancer cells, primary screen, cell-based, human, 86K library; H69AR lung tumor viability, ATP luminescence, 72 h; hits give low values; viability, % at 10 µM; actives 6% (n = 85,000); AID 598, 2007;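 active = viability at or below 40%; inactive = viability above 40%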;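 also: multidrug resistant small cell line overexpressing MRP-1 efflux transporter; 100% = mean luminescence of untreated control wells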
Fibroblast inh = antiproliferative effect on LL 47 fibroblasts – human, LL 47 cells, CellTiter-Glo luminescence, primary screen; LL 47 human lung fibroblast viability, ATP luminescence; hits give low values; viability, % at 10 µM; actives 1.1% (n = 85,000); AID 719, 2007;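 active = viability at or below 50% in the single dose screen; inactive = viability above 50%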;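 also: compound exposure lasted 72 h before the ATP readout; 100% = median luminescence of untreated cell-only wells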
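Assay system: human lung fibroblast line LL 47, low passage. Input: 1,150 fibroblasts seeded per well. Times: overnight cell rest, 72 h compound treatment at 37 °C. Evaluation: % viability of median cell-only signal. Technique: luminescent ATP detection, CellTiter-Glo. Control set: cell-only wells, no compound.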
HCT116 PTEN-null = growth suppression of PTEN-null HCT116, primary screen, cell-based, CellTiter-Glo; HCT116 PTEN-null viability, 60 h; hits give low values; viability, % at 10 µM; actives 1.2% (n = 140,000);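 active = viability at or below a set limit, 4 SD under the median of all tested compounds, cut at about 3.7% in these data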;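 also: PTEN knockout HCT116 line with beta catenin targeted HCT116 as companion control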
HUVEC inhibit = inhibitors of HUVEC proliferation, primary screen, cell-based, 384-well. CellTiter-Glo luminescence, 72 h; hits give low values. viability, % at 10 µM (by protocol). actives 1.1% (n = 86,000);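 active = viability at or below 30%; inactive = viability above 30%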;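 also: 100% = median luminescence of DMSO-only cell control wells on each plate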
Starred values were filed as active, the others as inactive; nt = no result shown. This excerpt belongs to a sample that is enriched for hits.

SMILES	HCT116 bCat-KO	H69AR inhibit	Fibroblast inh	HCT116 PTEN-null	HUVEC inhibit
CCSc1nc2ccccc2n1CC(N)=O	96	84	101	90	94
COc1ccc(CC2(C)OC(c3ccccc3)=NN2C(C)=O)cc1 (stereo not drawn)	79	nt	nt	78	nt
Cc1nonc1NC(=O)CSc1nc2cc(Cl)ccc2c2c1CCCC2	89	60	101	77	61
CCc1ccc(S(=O)(=O)/N=C2/C=C(Sc3ncn[nH]3)C(=O)c3ccccc32)cc1	2.5*	nt	nt	3.4*	nt
C=CCOc1c(Cl)cc(C2NC(=O)NC(C)=C2C(=O)OC)cc1Cl (stereo not drawn)	54	32*	81	64	77
CCOC(=O)c1c(-c2ccccc2)oc2ccc(O)c(CN(C)C)c12	37	10*	73	39	55
COc1cccc(-c2nn(-c3ccccc3)cc2/C=C\C(=O)c2cccs2)c1	10	nt	nt	10	nt
COC(=O)c1ccccc1NC(=O)C1CC(=O)N(c2ccc(F)cc2)C1 (stereo not drawn)	94	nt	nt	87	nt
Cc1cccc(Nc2nc(-c3ccc4c(c3)OCCO4)cs2)c1	74	22*	114	80	73
COc1ccccc1-n1cc(-c2ccc(Cl)cc2)[nH]c1=O	90	nt	nt	104	nt
O=C(NCc1cccnc1)NC1(C(F)(F)F)Oc2ccc(Cl)cc2O1 (stereo not drawn)	23	31*	70	21	51
NC(=O)c1ccc(NC(=O)COC(=O)c2c3c(nc4ccccc24)/C(=C\c2cccs2)CCC3)cc1	1.8*	nt	nt	1.8*	nt
Cc1ccc(-c2noc(CCC(=O)NC3CCCc4ccccc43)n2)cc1 (stereo not drawn)	80	20*	105	87	88
CCCCn1c(=O)[nH]c(=O)c2c1nc(-c1ccc(-c3ccccc3Br)o1)n2CCOC	34	47	39*	41	44
Cc1ccc(S(=O)(=O)CCC(=O)c2ccc(O)cc2O)cc1	45	1.0*	87	30	87
O=C(Nc1ccc2nc(-c3ccc(Br)o3)[nH]c2c1)c1ccco1	104	51	114	93	69
COc1cc(NC(=O)COC(=O)/C=C/c2c(C)nn(C3CCS(=O)(=O)C3)c2Cl)cc(OC)c1OC (stereo not drawn)	78	nt	nt	90	nt
C=C(C)C1CC=C(C)/C(=N/NC(=O)c2ccoc2C)C1 (stereo not drawn)	86	nt	nt	80	nt
COc1cc(CNC2CCCC2)cc(OC)c1OC	107	90	105	102	87
CCCOc1ccc(/C=c2\sc3nc(-c4ccco4)nn3c2=O)cc1OCC	94	89	91	94	82
CC(=O)c1c(C)[nH]c(C(=O)OCC(=O)Nc2ncc(Cl)c(C)c2Cl)c1C	96	85	nt	98	94
COc1ccc2c(c1OC)C(=O)N1c3ccccc3C(=O)N(c3ccccc3)C21 (stereo not drawn)	52	1.0*	93	59	68
CCCCCN(C(=O)NC(=O)Nc1ccc(C)cc1)S(=O)(=O)c1ccccc1	90	nt	nt	104	nt
COc1ccccc1/C=N/n1c(C)nnc1-n1nc(C)cc1C	108	94	106	116	101
COc1ccc(C(=O)Nc2cc(C)on2)cc1	87	90	97	99	95
SMILES	HCT116 bCat-KO	H69AR inhibit	Fibroblast inh	HCT116 PTEN-null	HUVEC inhibit
COc1ccc(CN2C(=O)c3ccccc3C2=O)cc1C(=O)Nc1ccc(C)cc1C	74	nt	nt	75	nt
C=CCn1c(CCC(=O)Nc2ccc(C)c(Cl)c2)nnc1SCC(=O)Nc1ccccc1C	84	nt	nt	79	nt
Cc1ccc(O)c(-c2cc(C(=O)NCc3ccc4c(c3)OCO4)[nH]n2)c1	98	nt	nt	97	nt
COc1cccc(Nc2cc(C)nc3ccccc23)c1	52	76	84	52	98
COc1ccc(CCN2C(=O)C3C4C=CC(C3C2=O)C2C(=O)N(CCc3ccc(OC)c(OC)c3)C(=O)C42)cc1OC (stereo not drawn)	53	40*	103	56	96
CCOC(=O)c1c(C)oc2c1cc(O)c1ccccc12	90	62	101	85	91
CC(OC(=O)CNC(=O)c1ccccc1F)C(=O)Nc1nc(-c2ccccc2)cs1 (stereo not drawn)	88	nt	nt	105	nt
O=C(CCN1C(=O)c2ccccc2C1=O)Nc1sc2c(c1C(=O)NCC1CCCO1)CCC2 (stereo not drawn)	88	nt	nt	90	nt
Cc1ccc(C(=O)NCCSc2c(C)[nH]c3ccccc23)cc1[N+](=O)[O-]	44	nt	nt	49	nt
O=C(Nc1ccc(Cl)cc1)NC1CCCC1Cc1ccco1 (stereo not drawn)	10	85	101	2.9*	64
CCOC(=O)C1=C(CSc2nc(C)cc(C)c2C#N)OC(N)=C(C#N)C1c1ccccc1 (stereo not drawn)	100	81	101	90	98
CCCN(CCC)CC(O)Cn1cc(/C=C/C(=O)c2cccs2)c2ccccc21 (stereo not drawn)	1.2*	nt	nt	1.3*	nt
O=C(Nc1nnc(-c2ccccc2Cl)o1)c1ccc(S(=O)(=O)N2CCCCCC2)cc1	18	31*	60	13	3.0*
Cc1ccc(C)c(NC(=O)CSc2nnc([C@@H]3CCCN3C(=O)OC(C)(C)C)o2)c1	100	97	99	98	98
COc1ccccc1-c1nnc2n1N=C(C(C)(C)C)CS2	102	79	109	110	103
COc1ccc(/C(N)=N/OC(=O)c2cccc([N+](=O)[O-])c2C)cc1OC	59	36*	93	56	70
COc1ccc(C(=O)Nc2nnc(-c3ccccc3)o2)cc1OC	59	33*	93	55	86
Cc1ccccc1/C=N/Nc1ccnc2cc(Cl)ccc12	11	nt	nt	7	nt
Cc1ccc(C)c(OCC(=O)N/N=C/c2c(C)nn(-c3ccccc3)c2Cl)c1C	2.1*	nt	nt	1.8*	nt
N#Cc1c(NCCN)nc(-c2ccccc2)c2c1CCCC2	51	6.0*	66	34	89
CC[C@H]1OC(=O)C[C@@H](O)[C@H](C)[C@@H](O[C@@H]2O[C@H](C)C[C@H](N(C)C)[C@H]2O)[C@@H](CC=O)C[C@@H](C)C(=O)C=C[C@]2(C)O[C@H]2[C@@H]1C	nt	25*	38*	nt	80
CCOC(=O)c1sc2nc(C)cc(C)c2c1N	67	102	102	85	99
Oc1ccc(CN2CCc3ccccc3C2)c2cccnc12	2.1*	38*	13*	1.7*	44
Cc1nc2c(c(=O)n1CC1CCCO1)c1nc3ccccc3nc1n2CCC(C)C (stereo not drawn)	nt	93	90	nt	84
Cc1ccc(NC(=O)CN(C)C(=O)Cn2ncc(Cl)c(Cl)c2=O)cc1	1.6*	nt	nt	1.0*	nt
C=CCN(C(=O)c1ccccc1)c1ccc(OC)cc1	42	24*	88	33	82
O=C(CNc1ccc(C(F)(F)F)cc1[N+](=O)[O-])OCC(=O)c1ccccc1	103	93	95	89	98

Compound activity: PubChem BioAssay, SRMLSC
